Tests used:
[1] = target: Beta-2 adrenergic receptor (Homo sapiens) (UniProt P07550); assay: Displacement of [3H]CGP-12177 from human beta2-adrenergic receptor at 10 uM relative to control
Method in brief: (§1)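 Outsourced CNS panel of 55 receptor binding assays run by Cerep. Compound tested at 10 μM, the default primary-binding concentration, with inhibition expressed relative to control. Inhibition above 50% taken as a significant effect.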

Rattus norvegicus [2] = assay: Antidepressant activity in po dosed rat assessed as reduction in immobility time by forced swimming test; assay type: functional, organism-based
Method in brief: (§2)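 Male rats dosed orally at 5, 10 or 20 mg/kg alongside vehicle and venlafaxine 30 mg/kg PO groups. 1 h post-dose, each rat placed in a glass cylinder (40 cm × 18 cm) holding 15 cm of 25 ± 1 °C water. Immobility time recorded over a 6 min trial; significant main effects followed by post hoc Fisher's test.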

Salmonella typhimurium [3] = assay: Mutagenic activity in Salmonella typhimurium TA98 assessed as number of reversion mutation at 3 ug/plate; assay type: toxicity, organism-based; conditions: salmonella enterica subsp. enterica serovar typhimurium
Method in brief: (§3)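 Ames reversion test in Salmonella typhimurium TA98 and TA100, with and without rat liver S9 metabolic activation. Compound was dissolved in DMSO and added at 3–5000 μg/plate. Each dose, vehicle and positive control was plated in triplicate, and revertant colonies were counted.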

[4] = Drug uptake in Sprague-Dawley rat brain at 0.5 mg/kg ip after 0.50 hrs
[5] = AUC (0 to time) in Sprague-Dawley rat at 0.5 mg/kg, iv; assay type: ADME, organism-based; parameters: dose 0.5 mg/kg, route intravenous; conditions: plasma
Method in brief: (§4)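 Male SD rats, fasted overnight until 6 h post-dose. PO group received single 2 mg/kg with heparinized blood sampled at 5, 15, 30 min, 1, 2, 4, 8, 24 h. IV group received single 0.5 mg/kg via femoral vein with sampling at 5, 15, 30 min, 1, 2, 4 h. Plasma stored at -40 °C, quantified by LC/MS/MS; 24 rats per group.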

[6] = Mean residence time in Sprague-Dawley rat at 0.5 mg/kg, iv; assay type: ADME, organism-based; parameters: dose 0.5 mg/kg, route intravenous; conditions: in vivo
Method in brief: (§5)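 Male SD rats, fasted overnight until 6 h post-dose; single 0.5 mg/kg femoral-vein injection; blood drawn into heparin at 5, 15, 30 min, 1, 2 and 4 h; plasma stored at -40 °C; drug levels by LC/MS/MS; noncompartmental parameters.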

Salmonella typhimurium [7] = assay: Mutagenic activity in Salmonella typhimurium TA100 assessed as number of reversion mutation at 100 ug/plate; assay type: toxicity, organism-based; conditions: salmonella enterica subsp. enterica serovar typhimurium; method in brief: as §3
[8] = target: Melanocortin receptor 4 (Homo sapiens) (UniProt P32245); assay: Displacement of [125I] NDP-alpha-MSH from human MC4 receptor at 10 uM relative to control; method in brief: as §1
Chain of Melanocortin receptor 4 (Homo sapiens) (P32245 whole entry): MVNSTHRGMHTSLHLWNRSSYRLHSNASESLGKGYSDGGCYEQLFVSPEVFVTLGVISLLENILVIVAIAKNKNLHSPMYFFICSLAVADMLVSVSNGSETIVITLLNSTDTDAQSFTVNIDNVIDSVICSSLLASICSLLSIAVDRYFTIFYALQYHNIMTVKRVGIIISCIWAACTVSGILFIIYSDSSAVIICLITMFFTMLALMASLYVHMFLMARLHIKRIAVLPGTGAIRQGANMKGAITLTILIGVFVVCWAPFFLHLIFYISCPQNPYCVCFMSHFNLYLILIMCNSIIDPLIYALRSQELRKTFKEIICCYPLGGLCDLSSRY

[9] = Ratio of drug level in Sprague-Dawley rat brain to plasma at 0.5 mg/kg iv after 4 hrs; assay type: ADME, organism-based; parameters: dose 0.5 mg/kg, route intravenous; conditions: read-out: BPR
Homo sapiens [10] = organism: Homo sapiens; assay: Inhibition of GABA-gated chloride channel (unknown origin) at 10 uM by [35S]TBPS binding assay relative to control
Method in brief: (§6)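 Outsourced CNS receptor panel (55 binding assays); compound tested at 10 μM in primary radioligand binding; specific binding inhibition expressed relative to control, with >50% inhibition taken as a significant effect.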

[11] = AUC (0 to time) in Sprague-Dawley rat at 2 mg/kg, po; assay type: ADME, organism-based; parameters: dose 2 mg/kg, route oral; conditions: plasma; method in brief: as §4
Rattus norvegicus [12] = assay: Toxicity in rat assessed as effect on locomotion at 20 mg/kg, po after 60 mins by spontaneous locomotor test; assay type: organism-based; parameters: dose 20 mg/kg, route oral; conditions: in vivo, 1 h
Method in brief: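 Rats dosed orally at 20 mg/kg, with vehicle and venlafaxine 30 mg/kg PO as controls; 60 min later placed singly in novel 40×40×50 cm cages under dim light with sound attenuation; activity recorded automatically in 5 min bins over 30 min; mean ± SEM.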

[13] = Ratio of drug level in Sprague-Dawley rat brain to plasma at 0.5 mg/kg iv after 0.50 hrs; assay type: ADME, organism-based; parameters: dose 0.5 mg/kg, route intravenous; conditions: read-out: BPR
[14] = target: D(2) dopamine receptor (Homo sapiens) (UniProt P14416); assay: Displacement of [3H]N-Methylspiperone from human dopamine D2S receptor at 10 uM relative to control; method in brief: as §1
Chain of D(2) dopamine receptor (Homo sapiens) (P14416 whole entry): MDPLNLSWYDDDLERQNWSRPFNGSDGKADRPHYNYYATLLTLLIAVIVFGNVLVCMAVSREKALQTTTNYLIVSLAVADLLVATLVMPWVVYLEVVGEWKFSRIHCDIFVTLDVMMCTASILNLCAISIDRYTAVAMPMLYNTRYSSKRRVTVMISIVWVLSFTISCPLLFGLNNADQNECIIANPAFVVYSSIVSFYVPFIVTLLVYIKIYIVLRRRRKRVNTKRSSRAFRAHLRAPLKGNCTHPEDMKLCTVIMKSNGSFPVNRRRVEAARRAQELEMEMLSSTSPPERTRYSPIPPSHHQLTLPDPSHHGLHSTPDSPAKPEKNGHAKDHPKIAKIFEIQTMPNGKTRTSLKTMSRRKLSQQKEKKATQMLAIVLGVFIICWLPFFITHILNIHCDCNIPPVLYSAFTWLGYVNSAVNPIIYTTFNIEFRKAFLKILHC

[15] = Drug uptake in Sprague-Dawley rat plasma at 0.5 mg/kg iv after 2 hrs; assay type: ADME, organism-based; parameters: dose 0.5 mg/kg, route intravenous; method in brief: as §5
[16] = Elimination half life in Sprague-Dawley rat at 0.5 mg/kg, iv; assay type: ADME, organism-based; parameters: dose 0.5 mg/kg, route intravenous; conditions: in vivo, read-out: beta t1/2 (converted); method in brief: as §5
[17] = target: D(1A) dopamine receptor (Homo sapiens) (UniProt P21728); assay: Displacement of [3H]SCH23390 from human dopamine D1 receptor at 10 uM relative to control; method in brief: as §1
Chain of D(1A) dopamine receptor (Homo sapiens) (P21728 whole entry): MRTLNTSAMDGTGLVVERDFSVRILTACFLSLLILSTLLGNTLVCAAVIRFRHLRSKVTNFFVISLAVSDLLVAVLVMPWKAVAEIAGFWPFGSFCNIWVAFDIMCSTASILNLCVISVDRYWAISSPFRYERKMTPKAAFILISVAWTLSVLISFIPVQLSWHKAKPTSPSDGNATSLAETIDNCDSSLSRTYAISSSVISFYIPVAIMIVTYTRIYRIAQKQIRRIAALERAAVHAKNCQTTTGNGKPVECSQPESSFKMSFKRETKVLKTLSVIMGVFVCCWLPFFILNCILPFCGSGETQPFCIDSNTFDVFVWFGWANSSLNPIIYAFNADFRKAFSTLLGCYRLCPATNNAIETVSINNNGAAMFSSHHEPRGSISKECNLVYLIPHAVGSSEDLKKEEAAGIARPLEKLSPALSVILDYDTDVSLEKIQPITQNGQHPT

Rattus norvegicus [18] = assay: Antidepressant activity in rat assessed as reduction in immobility time at 10 mg/kg, po by forced swimming test relative to control; assay type: functional; method in brief: as §2
[19] = Drug uptake in Sprague-Dawley rat brain at 0.5 mg/kg ip after 0.25 hrs
Salmonella typhimurium [20] = assay: Mutagenic activity in Salmonella typhimurium TA100 assessed as number of reversion mutation at 3 ug/plate; assay type: toxicity, organism-based; conditions: salmonella enterica subsp. enterica serovar typhimurium; method in brief: as §3
[21] = target: Adenosine receptor A1 (Homo sapiens) (UniProt P30542); assay: Displacement of [3H]-DPCPX from human adenosine A1 receptor at 10 uM relative to control; method in brief: as §1
Chain of Adenosine receptor A1 (Homo sapiens) (P30542 whole entry): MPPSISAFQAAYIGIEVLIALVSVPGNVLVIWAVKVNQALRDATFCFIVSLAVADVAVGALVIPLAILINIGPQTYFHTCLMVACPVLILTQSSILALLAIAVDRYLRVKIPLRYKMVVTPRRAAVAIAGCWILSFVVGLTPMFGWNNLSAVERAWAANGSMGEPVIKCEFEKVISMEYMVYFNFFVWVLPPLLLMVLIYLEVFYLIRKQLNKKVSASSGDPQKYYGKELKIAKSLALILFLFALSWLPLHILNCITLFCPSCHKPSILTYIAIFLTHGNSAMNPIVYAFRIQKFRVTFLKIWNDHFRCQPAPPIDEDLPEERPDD

[22] = target: Muscarinic acetylcholine receptor M1 (Homo sapiens) (UniProt P11229); assay: Displacement of [3H]pirenzepine from human muscarinic M1 receptor at 10 uM relative to control; method in brief: as §6
Chain of Muscarinic acetylcholine receptor M1 (Homo sapiens) (P11229 whole entry): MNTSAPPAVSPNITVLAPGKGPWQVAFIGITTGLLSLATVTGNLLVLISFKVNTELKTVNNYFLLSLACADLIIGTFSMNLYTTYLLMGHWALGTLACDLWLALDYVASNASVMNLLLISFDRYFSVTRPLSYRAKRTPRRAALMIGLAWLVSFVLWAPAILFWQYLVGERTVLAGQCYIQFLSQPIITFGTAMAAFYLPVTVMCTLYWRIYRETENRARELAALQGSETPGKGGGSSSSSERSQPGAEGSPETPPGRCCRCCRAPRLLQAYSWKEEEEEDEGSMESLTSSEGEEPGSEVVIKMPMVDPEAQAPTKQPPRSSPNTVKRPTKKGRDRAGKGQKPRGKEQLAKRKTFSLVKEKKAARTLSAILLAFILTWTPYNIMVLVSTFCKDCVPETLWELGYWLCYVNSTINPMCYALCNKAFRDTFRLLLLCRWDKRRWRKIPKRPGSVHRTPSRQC

[23] = target: B2 bradykinin receptor (Homo sapiens) (UniProt P30411); assay: Displacement of [3H]bradykinin from human bradykinin B2 receptor at 10 uM relative to control; method in brief: as §6
Chain of B2 bradykinin receptor (Homo sapiens) (P30411 whole entry): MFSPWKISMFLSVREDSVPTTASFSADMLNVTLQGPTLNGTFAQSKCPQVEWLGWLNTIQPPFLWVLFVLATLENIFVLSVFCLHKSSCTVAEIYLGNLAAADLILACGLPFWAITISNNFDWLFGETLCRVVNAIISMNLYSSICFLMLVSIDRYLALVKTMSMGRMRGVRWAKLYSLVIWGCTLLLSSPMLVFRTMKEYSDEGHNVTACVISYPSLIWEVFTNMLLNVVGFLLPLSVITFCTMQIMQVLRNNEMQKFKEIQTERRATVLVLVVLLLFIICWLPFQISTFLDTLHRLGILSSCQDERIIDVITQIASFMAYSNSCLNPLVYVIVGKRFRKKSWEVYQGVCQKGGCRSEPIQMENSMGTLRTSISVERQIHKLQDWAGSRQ

Homo sapiens [24] = organism: Homo sapiens; assay: Inhibition of Na+ channel (unknown origin) at 10 uM by [3H]batrachotoxinin binding assay relative to control
Method in brief: (§7)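 Radioligand binding was run at a contract laboratory as part of a 55-target CNS receptor panel. Test concentration was 10 μM. Inhibition of specific binding was expressed relative to control, and inhibition greater than 50% was taken as significant.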

[25] = target: 5-hydroxytryptamine receptor 1A (Homo sapiens) (UniProt P08908); assay: Displacement of [3H]OHDPAT from human 5-HT1A receptor at 10 uM relative to control; method in brief: as §1
Chain of 5-hydroxytryptamine receptor 1A (Homo sapiens) (P08908 whole entry): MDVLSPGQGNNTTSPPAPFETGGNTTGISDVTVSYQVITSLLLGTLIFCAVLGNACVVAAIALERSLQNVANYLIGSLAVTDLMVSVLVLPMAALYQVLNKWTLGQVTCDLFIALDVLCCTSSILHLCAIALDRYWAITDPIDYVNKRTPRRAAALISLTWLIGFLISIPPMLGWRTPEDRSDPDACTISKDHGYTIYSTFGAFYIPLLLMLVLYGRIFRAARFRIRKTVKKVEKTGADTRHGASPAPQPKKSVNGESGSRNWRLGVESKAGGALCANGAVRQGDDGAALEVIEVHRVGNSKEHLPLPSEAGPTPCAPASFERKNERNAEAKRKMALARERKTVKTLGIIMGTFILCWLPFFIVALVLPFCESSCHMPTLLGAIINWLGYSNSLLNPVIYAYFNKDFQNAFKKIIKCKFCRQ

[26] = Drug uptake in Sprague-Dawley rat brain at 0.5 mg/kg ip after 1 hrs
[27] = Drug uptake in Sprague-Dawley rat plasma at 0.5 mg/kg iv after 1 hrs; assay type: ADME, organism-based; parameters: dose 0.5 mg/kg, route intravenous; method in brief: as §5
[28] = Drug uptake in Sprague-Dawley rat plasma at 0.5 mg/kg iv after 0.25 hrs; assay type: ADME, organism-based; parameters: dose 0.5 mg/kg, route intravenous; method in brief: as §5
Homo sapiens [29] = organism: Homo sapiens; assay: Inhibition of Kv channel (unknown origin) at 10 uM by [125I]alpha-dendrotoxin binding assay relative to control; method in brief: as §7
[30] = Tmax in Sprague-Dawley rat at 2 mg/kg, po; assay type: ADME, organism-based; parameters: dose 2 mg/kg, route oral; conditions: in vivo
[31] = target: 5-hydroxytryptamine receptor 7 (Homo sapiens) (UniProt P34969); assay: Displacement of [3H]LSD from human 5-HT7 receptor at 10 uM relative to control; method in brief: as §1
Chain of 5-hydroxytryptamine receptor 7 (Homo sapiens) (P34969 whole entry): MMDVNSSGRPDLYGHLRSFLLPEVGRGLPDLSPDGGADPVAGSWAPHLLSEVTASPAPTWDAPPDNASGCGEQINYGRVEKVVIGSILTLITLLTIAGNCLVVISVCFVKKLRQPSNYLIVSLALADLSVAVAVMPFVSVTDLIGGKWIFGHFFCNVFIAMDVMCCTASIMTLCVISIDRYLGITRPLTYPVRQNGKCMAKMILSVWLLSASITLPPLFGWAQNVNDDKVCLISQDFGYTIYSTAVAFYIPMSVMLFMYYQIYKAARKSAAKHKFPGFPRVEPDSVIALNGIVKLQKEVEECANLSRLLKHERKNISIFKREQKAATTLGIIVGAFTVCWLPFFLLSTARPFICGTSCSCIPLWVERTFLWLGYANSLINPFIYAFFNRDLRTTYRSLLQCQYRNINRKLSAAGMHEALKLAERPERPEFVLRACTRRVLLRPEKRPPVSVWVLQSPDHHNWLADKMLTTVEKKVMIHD

[32] = Ratio of drug level in Sprague-Dawley rat brain to plasma at 0.5 mg/kg iv after 1 hrs; assay type: ADME, organism-based; parameters: dose 0.5 mg/kg, route intravenous; conditions: read-out: BPR
Salmonella typhimurium [33] = assay: Mutagenic activity in Salmonella typhimurium TA98 assessed as number of reversion mutation at 100 ug/plate; assay type: toxicity, organism-based; conditions: salmonella enterica subsp. enterica serovar typhimurium; method in brief: as §3
[34] = target: Nociceptin receptor (Homo sapiens) (UniProt P41146); assay: Displacement of [3H] nociceptin from human ORL1 receptor at 10 uM relative to control; method in brief: as §1
Chain of Nociceptin receptor (Homo sapiens) (P41146 whole entry): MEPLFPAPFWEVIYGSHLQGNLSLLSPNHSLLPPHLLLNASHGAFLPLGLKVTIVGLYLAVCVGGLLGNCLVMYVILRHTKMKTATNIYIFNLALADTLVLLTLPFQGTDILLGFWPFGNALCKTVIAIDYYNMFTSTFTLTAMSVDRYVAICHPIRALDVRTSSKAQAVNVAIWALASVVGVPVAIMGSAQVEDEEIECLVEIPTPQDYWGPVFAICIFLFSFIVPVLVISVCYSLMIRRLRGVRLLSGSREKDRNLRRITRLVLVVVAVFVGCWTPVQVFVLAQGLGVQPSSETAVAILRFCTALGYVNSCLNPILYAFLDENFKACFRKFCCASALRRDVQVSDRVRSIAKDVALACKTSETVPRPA

Chain of Beta-2 adrenergic receptor (Homo sapiens) (P07550 whole entry, looked up): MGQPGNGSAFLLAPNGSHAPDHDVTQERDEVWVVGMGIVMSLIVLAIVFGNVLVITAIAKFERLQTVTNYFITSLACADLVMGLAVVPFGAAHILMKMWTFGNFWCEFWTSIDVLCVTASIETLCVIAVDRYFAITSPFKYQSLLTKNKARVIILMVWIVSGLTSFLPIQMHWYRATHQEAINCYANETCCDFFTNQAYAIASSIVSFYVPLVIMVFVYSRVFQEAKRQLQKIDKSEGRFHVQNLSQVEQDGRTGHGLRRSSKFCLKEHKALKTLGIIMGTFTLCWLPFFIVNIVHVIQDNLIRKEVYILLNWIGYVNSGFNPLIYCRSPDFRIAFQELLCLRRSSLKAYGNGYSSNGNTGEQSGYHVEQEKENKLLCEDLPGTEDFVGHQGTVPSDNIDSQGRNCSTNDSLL

Compound: CN(C)CCC(c1ccc(Cl)c(Cl)c1)N1CCOCC1 (centres undefined)
- inhibition [1]: 4.9%
- inhibition (Rattus norvegicus [2]): Dose-dependent effect
- Activity (Salmonella typhimurium [3]): 33
- concentration at 0.5 h [4]: 549 ng/mL
- AUC [5]: 78.6 ng·h/mL
- MRT [6]: 1.06 h
- Activity (Salmonella typhimurium [7]): 74
- inhibition [8]: 0.8%
- Kp at 4 h [9]: 11.4
- inhibition (Homo sapiens [10]): -2.3%
- AUC [11]: 61 ng·h/mL
- Activity (Rattus norvegicus [12]): Non-toxic
- Kp at 0.5 h [13]: 12.3
- inhibition [14]: 4%
- concentration at 2 h [15]: 10.9 ng/mL
- half-life [16]: 1 h
- inhibition [17]: 2.2%
- inhibition in vivo at 10 mg/kg (Rattus norvegicus [18]): 47%
- concentration at 0.25 h [19]: 925 ng/mL
- Activity (Salmonella typhimurium [20]): 87
- inhibition [21]: 8.7%
- inhibition [22]: 45.6%
- inhibition [23]: -3.8%
- inhibition (Homo sapiens [24]): 40.1%
- inhibition [25]: -0.8%
- concentration at 1 h [26]: 425 ng/mL
- concentration at 1 h [27]: 33.5 ng/mL
- concentration at 0.25 h [28]: 42 ng/mL
- inhibition (Homo sapiens [29]): -3.6%
- Tmax [30]: 0.5 h
- inhibition [31]: 8.9%
- Kp at 1 h [32]: 12.7
- Activity (Salmonella typhimurium [33]): 41
- inhibition [34]: 0.9%
